Experimental data published in ChEMBL document CHEMBL4020730, “Synthesis and biological evaluation of selective tubulin inhibitors as anti-trypanosomal agents” (Bioorg Med Chem, 2017).

Key:
HEK293 = assay: Cytotoxicity against HEK293 cells assessed as reduction in cell viability after 48 hrs by MTT assay; assay type: cell-based; conditions: Homo sapiens, HEK293, 48 h
Procedure, shortened: (§1)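 Cells kept in RPMI1640 with 10% heat-inactivated FBS, L-glutamine, pyruvate and pen-strep at 37 °C, 5% CO2. 3000 cells per well seeded for 24 hrs, then given a range of compound concentrations (DMSO final ≤0.1%) for 48 hrs. 0.5 mg/ml MTT for 2 hrs at 37 °C, dye dissolved in DMSO, absorbance at 570 nm. Quadruplicates normalized and fitted to a dose-response curve.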

[1] = Selectivity index, ratio of IC50 for HEK293 cells to IC50 for bloodstream form of Trypanosoma brucei brucei Lister 427; assay type: toxicity; conditions: human, read-out: Ratio IC50
[2] = Cytotoxicity against mouse […] cells assessed as reduction in cell viability after 48 hrs by MTT assay; assay type: cell-based; procedure, shortened: as §1
[3] = system: Trypanosoma brucei brucei; assay: Anti-parasitic activity against bloodstream form of Trypanosoma brucei brucei Lister 427 after 48 hrs by MTS assay; assay type: functional; conditions: Lister 427, 48 h
Procedure, shortened: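 Bloodstream-form parasites grown in HMI-9 with 10% FBS at 37 °C, 7.5% CO2. 5,000 cells per well exposed to a range of compound concentrations, 0.1% DMSO, for 48 hrs at 37 °C. MTS (5% PMS) then added for 3 hrs at 37 °C, formazan read at 490 nm. Quadruplicate data normalized and fitted to a dose-response curve for IC50.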

[4] = Selectivity index, ratio of IC50 for mouse […] cells to IC50 for bloodstream form of Trypanosoma brucei brucei Lister 427; assay type: toxicity; conditions: read-out: Ratio IC50
[5] = system: Trypanosoma brucei brucei; assay: Inhibition of tubulin polymerization in Trypanosoma brucei brucei Lister 427 incubated for 7 hrs by Western blot analysis
Procedure, shortened: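 Parasites treated with 0.5% DMSO or different doses of compound for 7 hrs. Cells washed in TDB buffer pH 7.4, then lysed in Pipes pH 6.8 buffer with 0.2% Triton X-100 for 5 mins at 30 °C. Supernatant (soluble) and pellet (polymerized) fractions separated by centrifugation. Lysate from equal cell numbers run on 10% SDS-PAGE, western blot with TAT-1 tubulin antibody.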

CCS(=O)(=O)N(C)c1ccc(NC(=O)c2ccc3c(c2)OCO3)cc1OCc1cccc(C#N)c1
IC50 (HEK293): > 500 µM | selectivity ratio [1]: > 21 | IC50 [2]: > 500 µM | IC50 [3]: 23.5 µM | selectivity ratio [4]: > 21

CN(c1ccc(NC(=O)c2cc(C(F)(F)F)cc(C(F)(F)F)c2)cc1OCc1cccc(C(=N)N)c1)S(C)(=O)=O
IC50 (HEK293): > 500 µM | selectivity ratio [1]: > 10 | IC50 [2]: > 500 µM | IC50 [3]: > 50 µM | selectivity ratio [4]: > 10

CN(c1ccc(NC(=O)c2ccc(C(F)(F)F)cc2C(F)(F)F)cc1OCc1ccccc1C(F)(F)F)S(C)(=O)=O
IC50 (HEK293): 34.8 µM | selectivity ratio [1]: 3 | IC50 [2]: > 500 µM | IC50 [3]: 13.3 µM | selectivity ratio [4]: > 38

CN(c1ccc(NC(=O)c2ccc(C(F)(F)F)cc2C(F)(F)F)cc1OCc1cccc(C(F)(F)F)c1)S(C)(=O)=O
IC50 (HEK293): 80.6 µM | selectivity ratio [1]: 10 | IC50 [2]: > 500 µM | IC50 [3]: 8.42 µM | selectivity ratio [4]: > 59

CN(c1ccc(NC(=O)c2cc(C(F)(F)F)cc(C(F)(F)F)c2)cc1OCc1cccc(C(F)(F)F)c1)S(=O)(=O)Cc1ccccc1
IC50 (HEK293): 59.8 µM | selectivity ratio [1]: 33 | IC50 [2]: 69.5 µM | IC50 [3]: 2.08 µM | selectivity ratio [4]: 29

CN(c1ccc(NC(=O)c2ccc(C(F)(F)F)cc2C(F)(F)F)cc1OCc1ccccc1C(F)(F)F)S(=O)(=O)Cc1ccccc1
IC50 (HEK293): > 500 µM | selectivity ratio [1]: 15 | IC50 [2]: 158 µM | IC50 [3]: 10.5 µM | selectivity ratio [4]: > 48

CCCCCCOc1cc(NC(=O)c2cc(C(F)(F)F)cc(C(F)(F)F)c2)ccc1N(C)S(=O)(=O)Cc1ccccc1
IC50 (HEK293): 69.9 µM | selectivity ratio [1]: 2 | IC50 [2]: 13.3 µM | IC50 [3]: 7.81 µM | selectivity ratio [4]: 9

Cc1ccc(C(F)(F)F)cc1COc1cc(NC(=O)c2cc(C(F)(F)F)cc(C(F)(F)F)c2)ccc1N(C)S(C)(=O)=O
IC50 (HEK293): > 500 µM | selectivity ratio [1]: > 32 | IC50 [2]: > 500 µM | IC50 [3]: 15.6 µM | selectivity ratio [4]: > 32

CN(c1ccc(NC(=O)c2cc(C(F)(F)F)cc(C(F)(F)F)c2)cc1OCc1ccc(C(F)(F)F)cc1)S(=O)(=O)Cc1ccccc1
IC50 (HEK293): 293 µM | selectivity ratio [1]: > 147 | IC50 [2]: > 500 µM | IC50 [3]: 3.39 µM | selectivity ratio [4]: 86

Cc1ccc(C)c(COc2cc(Nc3nccc(N)n3)ccc2N(C)S(C)(=O)=O)c1
IC50 (HEK293): > 500 µM | selectivity ratio [1]: > 10 | IC50 [2]: > 500 µM | IC50 [3]: > 50 µM | selectivity ratio [4]: > 10

CN(c1ccc(NC(=O)c2cc(C(F)(F)F)cc(C(F)(F)F)c2)cc1OCc1ccccc1C(F)(F)F)S(=O)(=O)Cc1ccccc1
IC50 (HEK293): > 500 µM | selectivity ratio [1]: > 70 | IC50 [2]: > 500 µM | IC50 [3]: 7.13 µM | selectivity ratio [4]: > 70

CN(c1ccc(NC(=O)c2ccc(C#N)cc2)cc1OCc1ccc(C(F)(F)F)cc1)S(=O)(=O)Cc1ccccc1
IC50 (HEK293): > 500 µM | selectivity ratio [1]: > 7140 | IC50 [2]: > 500 µM | IC50 [3]: 0.07 µM | inhibition [5]: Dose-dependent effect | selectivity ratio [4]: > 7140

CN(c1ccc(NC(=O)c2ccc(C(F)(F)F)cc2C(F)(F)F)cc1OCc1cccc(C(F)(F)F)c1)S(=O)(=O)Cc1ccccc1
IC50 (HEK293): 176 µM | selectivity ratio [1]: 12 | IC50 [2]: 20.5 µM | IC50 [3]: 1.78 µM | selectivity ratio [4]: 99

CN(c1ccc(NC(=O)c2cc(C(F)(F)F)cc(C(F)(F)F)c2)cc1OCc1cccc(C(F)(F)F)c1)S(C)(=O)=O
IC50 (HEK293): 54 µM | selectivity ratio [1]: 6 | IC50 [2]: > 500 µM | IC50 [3]: 8.58 µM | selectivity ratio [4]: > 58

CCCCCCOc1cc(NC(=O)c2ccc(C(F)(F)F)cc2C(F)(F)F)ccc1N(C)S(C)(=O)=O
IC50 (HEK293): > 500 µM | selectivity ratio [1]: > 17 | IC50 [2]: > 500 µM | IC50 [3]: 30.1 µM | selectivity ratio [4]: > 17

CCCCCCOc1cc(NC(=O)c2cc(C(F)(F)F)cc(C(F)(F)F)c2)ccc1N(C)S(C)(=O)=O
IC50 (HEK293): > 500 µM | selectivity ratio [1]: > 22 | IC50 [2]: > 500 µM | IC50 [3]: 23 µM | selectivity ratio [4]: > 22

CN(c1ccc(NC(=O)c2cc(C(F)(F)F)cc(C(F)(F)F)c2)cc1OCc1ccccc1C(F)(F)F)S(C)(=O)=O
IC50 (HEK293): > 500 µM | selectivity ratio [1]: > 51 | IC50 [2]: > 500 µM | IC50 [3]: 9.85 µM | selectivity ratio [4]: > 51

Cc1ccc(C(F)(F)F)cc1COc1cc(NC(=O)c2ccc(C(F)(F)F)cc2C(F)(F)F)ccc1N(C)S(C)(=O)=O
IC50 (HEK293): 102 µM | selectivity ratio [1]: 8 | IC50 [2]: > 500 µM | IC50 [3]: 13 µM | selectivity ratio [4]: > 38
